# Laboratory results taken from ChEMBL document CHEMBL3596181, “Optimization of the anti-cancer activity of phosphatidylinositol-3 kinase pathway inhibitor PITENIN-1: switching a thiourea with 1,2,3-triazole” (Medchemcomm, 2014).
# Calls of active or inactive are those of the source. The rule behind the calls is not given here.
# Experiments:
# [1] = molecular target: RAC-alpha serine/threonine-protein kinase (Homo sapiens) (UniProt P31749); experiment: Inhibition of Akt PH domain (unknown origin) binding to PI(3,4)P2 at 100 uM by lipid overlay assay
# Outline: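 Lipid overlay: AktPH domain binding to PI(3,4)P2 spotted on a […] membrane.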
# [2] = Half life in mouse liver microsomes; format: ADME
# Outline: (§1)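 Stability in mouse liver microsomes in vitro. Half-life (min) and intrinsic clearance (μL·min⁻¹·mg⁻¹) were determined.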
# [3] = Clearance in mouse liver microsomes; format: ADME; settings: read-out: CLH; outline: as §1
# A2780 [4] = experiment: Cytotoxicity against human A2780 cells by […]; format: functional, cell-based
# Outline: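 Cells were exposed to inhibitors together with 1 μg/mL TRAIL for 24 hr. Viability was read by CellTiter-Glo assay.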
# A2780 [5] = experiment: Cytotoxicity against human A2780 cells by ESI; format: functional, cell-based
# A2780 [6] = experiment: Antimigratory activity against human A2780 cells at 0.75 to 1.5 uM by wound healing assay; format: functional, cell-based
# Outline: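 Wound healing: A2780 monolayers were treated with inhibitors and then scratch-wounded. The cell-free area was photographed at set time points, and the open wound area was quantified.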
# U-87 MG = experiment: Cytotoxicity against human U87MG cells at 6.25 to 50 uM after 24 hrs by CellTitre-Glo assay; format: functional, cell-based; settings: U-87MG ATCC
# Outline: (§2)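 Cells were treated with inhibitors alone for 24 hr. Viability was read by CellTiter-Glo luminescence.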
# [7] = Inhibition of Akt in human U87MG cells assessed as inhibition of TORC1/p70S6K/S6 pathway at 0.3 to 50 uM after 7 hrs by Western blotting analysis; format: cell-based; settings: U-87MG ATCC
# Outline: (§3)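 U87MG or A2780 cells were exposed to inhibitors for 7 hr. Lysates were Western blotted with phospho-S6 and total S6 antibodies.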
# T47D = experiment: Cytotoxicity against human T47D cells at 6.25 to 50 uM after 24 hrs by CellTitre-Glo assay; format: functional, cell-based; outline: as §2
# [8] = Half life in mouse at 1 mg/kg, iv; format: ADME, organism-based; settings: in vivo
# A2780 [9] = experiment: Cytotoxicity against human A2780 cells at 6.25 to 50 uM after 24 hrs by CellTitre-Glo assay; format: functional, cell-based; outline: as §2
# [10] = Clearance in mouse at 1 mg/kg, iv; format: ADME, organism-based; settings: in vivo
# [11] = Bioavailability in ip dosed mouse; format: ADME, organism-based; settings: in vivo
# Outline: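 Bioavailability was calculated from intraperitoneal administration relative to an intravenous 1 mg/kg dose in mouse.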
# [12] = Inhibition of Akt in human A2780 cells assessed as inhibition of TORC1/p70S6K/S6 pathway at 0.3 to 50 uM after 7 hrs by Western blotting analysis; format: cell-based; outline: as §3
# Sequence of RAC-alpha serine/threonine-protein kinase (Homo sapiens) (P31749 whole entry, the tested form may be a part): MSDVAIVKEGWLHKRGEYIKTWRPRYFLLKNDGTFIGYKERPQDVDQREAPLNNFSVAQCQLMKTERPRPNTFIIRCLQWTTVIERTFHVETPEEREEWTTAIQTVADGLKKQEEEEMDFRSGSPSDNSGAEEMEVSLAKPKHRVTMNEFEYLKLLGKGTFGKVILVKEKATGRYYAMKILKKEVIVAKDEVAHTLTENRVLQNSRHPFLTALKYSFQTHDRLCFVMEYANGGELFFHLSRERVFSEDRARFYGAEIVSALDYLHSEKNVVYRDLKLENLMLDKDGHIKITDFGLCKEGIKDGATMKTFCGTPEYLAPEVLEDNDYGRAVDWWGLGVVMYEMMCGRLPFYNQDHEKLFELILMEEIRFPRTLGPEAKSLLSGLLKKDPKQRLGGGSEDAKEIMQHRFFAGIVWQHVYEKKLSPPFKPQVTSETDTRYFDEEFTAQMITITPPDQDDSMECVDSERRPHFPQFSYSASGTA
Structure (SMILES),EC50 (A2780 [4]),EC50 (A2780 [5]),further results
O=C(NC(=S)Nc1cc([N+](=O)[O-])cc(Cl)c1O)c1ccccc1,–,–,inhibition [1]: Active
Cc1cc(C)cc(C(=O)NC(=S)Nc2cc([N+](=O)[O-])ccc2O)c1,–,–,half-life [2]: 0.03 h; microsomal CLint [3]: 1260 µL/min/mg
Cc1cccc(O)c1-n1cc(C(=O)c2ccccc2)nn1,8 µmol,8.1 µmol,–
O=C(c1ccccc1)c1cn(-c2cc(Cl)ccc2O)nn1,51.6 µmol,104 µM,–
Cc1cc(C)cc(C(=O)c2cn(-c3c(C)cccc3O)nn2)c1,98.4 µmol,104 µM,–
CC(C)c1ccc(C(=O)c2cn(-c3cc(Cl)ccc3O)nn2)cc1,41.6 µmol,64.1 µmol,–
Cc1cccc(O)c1-n1cc(C(=O)c2ccc3ccccc3c2)nn1,74.9 µmol,85.2 µmol,–
COc1ccc(Cl)cc1-n1cc(C(=O)c2ccccc2)nn1,> 100 µmol,> 100 µmol,–
Cc1cc(C)cc(C(=O)c2cn(-c3cc(C)ccc3O)nn2)c1,> 100 µmol,> 100 µmol,–
Cc1ccc(O)c(-n2cc(C(=O)c3ccccc3)nn2)c1,> 100 µmol,> 100 µmol,–
Cc1cc(C)cc(C(=O)c2cn(-c3cc(Cl)ccc3O)nn2)c1,30.6 µmol,57.8 µmol,–
Cc1ccc(O)c(-n2cc(C(=O)c3ccc(C(C)C)cc3)nn2)c1,> 100 µmol,> 100 µmol,–
Cc1cc(C)cc(C(=O)c2cn(-c3ccc([N+](=O)[O-])cc3O)nn2)c1,70.5 µmol,89.1 µmol,–
Cc1ccc(O)c(-n2cc(C(=O)c3ccc4ccccc4c3)nn2)c1,> 100 µmol,> 100 µmol,–
O=C(c1ccc2ccccc2c1)c1cn(-c2cc(Cl)ccc2O)nn1,> 100 µmol,> 100 µmol,–
O=C(NCc1cn(-c2cc(Cl)ccc2O)nn1)c1cc(C(F)(F)F)cc(C(F)(F)F)c1,14 µmol,16.2 µmol,–
Cc1cccc(O)c1-n1cc(C(=O)c2ccc(C(C)C)cc2)nn1,> 100 µmol,> 100 µmol,–
O=C(c1cc(C(F)(F)F)cc(C(F)(F)F)c1)c1cn(-c2cc(Cl)ccc2O)nn1,3.15 µmol,11.99 µmol,Activity (A2780 [6]): Active; Activity (U-87 MG): Active; inhibition [7]: Active; half-life [2]: 1.98 h; Activity (T47D): Active; half-life [8]: 3.22 h; Activity (A2780 [9]): Active; clearance [10]: 15.5 mL/min/kg; inhibition [1]: Active; microsomal CLint [3]: 19.4 µL/min/mg; bioavailability [11]: 85.1%; inhibition [12]: Active
Cc1cc(C)cc(C(=O)c2cn(-c3ccc(Cl)cc3O)nn2)c1,64.4 µmol,> 100 µmol,–
O=C(c1ccccc1)c1cn(-c2ccc(Cl)cc2O)nn1,42.3 µmol,48.9 µmol,–
